Experiment [1] has as its system Mycobacterium tuberculosis (RCMB 010126). Briefly: Microplate Alamar blue assay. Type of experiment: cell-based. Conditions: RCMB010126, Mycobacterium tuberculosis RCMB 010126, MABA. Background: Alamar Blue is a resazurin reagent that responds to reducing activity.
Experiment [2] deals with HepG-2 cells (human liver carcinoma). The experiment is described as follows: MTT cytotoxicity assay on HepG-2. The class given is cell-based. Conditions: HepG2, 48 h, read-out: IC50 (μM) ± SD HepG-2. The method, boiled down: (§1)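 Cells grown in DMEM with 10% heat-inactivated FBS and 100 U ml⁻¹ penicillin/streptomycin at 37 °C, 5% CO₂. Seeded at 3 × 10⁴ cells per well and exposed for 48 h in serum-free medium to serial concentrations of test compound (DMSO), with doxorubicin as positive control. MTT (2.5 mg mL⁻¹) was added for 4 h, formazan dissolved in DMSO, and absorbance read at 570 nm. Viability was taken relative to untreated cells; triplicates were run on three days, and IC50 derived by probit analysis.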

Experiment [3] concerns the target T1, ovine COX-2 (Ovis aries, UniProt P79208).
T1 sequence (P79208 17-603): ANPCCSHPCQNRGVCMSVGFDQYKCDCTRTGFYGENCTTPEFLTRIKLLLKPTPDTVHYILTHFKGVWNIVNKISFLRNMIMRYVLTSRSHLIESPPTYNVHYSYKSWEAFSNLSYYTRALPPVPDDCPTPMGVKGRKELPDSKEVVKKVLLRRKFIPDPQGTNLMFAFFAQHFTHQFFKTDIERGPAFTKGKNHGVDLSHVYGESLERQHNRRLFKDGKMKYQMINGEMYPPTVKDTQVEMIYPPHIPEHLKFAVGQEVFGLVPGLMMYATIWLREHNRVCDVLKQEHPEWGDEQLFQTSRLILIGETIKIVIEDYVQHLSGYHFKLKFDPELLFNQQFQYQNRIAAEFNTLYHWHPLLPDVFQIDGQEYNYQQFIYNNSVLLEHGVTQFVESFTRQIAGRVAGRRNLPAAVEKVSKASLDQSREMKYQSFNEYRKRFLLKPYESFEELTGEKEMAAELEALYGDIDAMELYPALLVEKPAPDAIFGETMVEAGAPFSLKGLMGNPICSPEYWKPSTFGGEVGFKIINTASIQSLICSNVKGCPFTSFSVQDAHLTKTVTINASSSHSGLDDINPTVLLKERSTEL
The experiment is described as follows: COX-2 inhibition enzyme immunoassay. Conditions: for Selectivity index (SI): COX-1 IC50/COX-2 IC50. The class given is biochemical.

Experiment [4] has as its system MCF-7 cells (human breast adenocarcinoma). The experiment is described as follows: MTT cytotoxicity assay on MCF-7. To be noted: MCF7, 48 h, read-out: IC50 (μM) ± SD MCF-7. Type of experiment: cell-based. The essentials: as §1
In general terms: Formazan colour is commonly taken as a measure of viable cells.

For experiment [5], the target named is T2, ovine COX-1 (Ovis aries, UniProt P05979).
T2 sequence (P05979 25-600): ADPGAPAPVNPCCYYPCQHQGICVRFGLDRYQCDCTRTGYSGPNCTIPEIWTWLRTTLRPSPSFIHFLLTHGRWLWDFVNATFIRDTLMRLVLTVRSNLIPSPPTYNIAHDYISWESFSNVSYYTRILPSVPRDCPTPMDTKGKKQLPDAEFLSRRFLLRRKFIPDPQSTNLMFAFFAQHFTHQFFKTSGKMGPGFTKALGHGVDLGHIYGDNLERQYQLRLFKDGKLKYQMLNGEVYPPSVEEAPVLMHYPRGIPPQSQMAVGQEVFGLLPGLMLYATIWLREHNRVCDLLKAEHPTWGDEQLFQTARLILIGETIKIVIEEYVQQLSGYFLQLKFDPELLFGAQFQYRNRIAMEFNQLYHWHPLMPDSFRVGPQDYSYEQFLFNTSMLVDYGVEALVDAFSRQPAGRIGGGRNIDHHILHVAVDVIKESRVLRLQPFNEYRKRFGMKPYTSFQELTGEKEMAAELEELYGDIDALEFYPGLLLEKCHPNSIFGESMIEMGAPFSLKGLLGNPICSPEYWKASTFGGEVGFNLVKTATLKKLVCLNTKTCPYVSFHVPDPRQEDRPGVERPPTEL
The experiment is described as follows: COX-1 inhibition enzyme immunoassay. Type of experiment: biochemical.

Converted amounts (≈) assume the structure as drawn.

A word on the MIC: it is the lowest concentration that inhibits growth of the organism. Low readings indicate a more susceptible organism, high ones a less susceptible organism. A word on the IC50: it is the concentration at which inhibition is half-maximal. The compound `Cc1ccc(-n2cc(C(=O)c3ccc4ccccc4c3O)cc(C#N)c2=O)cc1` [Compound 3b, 5-(1-Hydroxy-2-naphthoyl)-2-oxo-1-(p-tolyl)nicotinonitrile] gave an MIC in experiment [1] of 3.9 µg/mL (≈ 10.3 µM). Further, the IC50 in experiment [2] was 36.8 ± 3.9 µM; in experiment [3] it was 6.05 µM; in experiment [4], 9.2 ± 0.6 µM; in experiment [5] it was 464 µM. Moreover, in experiment [3], the “Selectivity index (SI)” value came to 76.7.
In the case of `COc1ccc(-n2cc(C(=O)c3ccc4ccccc4c3O)cc(C#N)c2=O)cc1` [Compound 3c, 5-(1-Hydroxy-2-naphthoyl)-1-(4-methoxyphenyl)-2-oxo-nicotinonitrile], the IC50 in experiment [2] was 27.8 ± 2.4 µM; in experiment [3] it was 0.53 µM; in experiment [4], 8.5 ± 0.7 µM; in experiment [5], 789 µM. In addition, the “Selectivity index (SI)” value in experiment [3] is reported as 1490.
On to `N#Cc1cc(C(=O)c2ccc3ccccc3c2O)cn(-c2ccc(Br)cc2)c1=O` [Compound 3d, 1-(4-Bromophenyl)-5-(1-hydroxy-2-naphthoyl)-2-oxo-nicotinonitrile], for which the MIC in experiment [1] is below 1 µg/mL. Also, the IC50 in experiment [2] is 30.1 ± 2.6 µM; in experiment [3] it was 1.46 µM; in experiment [4], 8.9 ± 0.7 µM; in experiment [5] it was 1420 µM. Also, the “Selectivity index (SI)” value in experiment [3] was determined as 972.9.
In turn, `N#Cc1cc(C(=O)c2ccc3ccccc3c2O)cn(-c2ccc([N+](=O)[O-])cc2)c1=O` [Compound 3e, 5-(1-Hydroxy-2-naphthoyl)-1-(4-nitrophenyl)-2-oxo-nicotinonitrile] gave an MIC in experiment [1] below 2 µg/mL. For the same compound, the IC50 in experiment [2] is 25.3 ± 2.1 µM; in experiment [3], 1.68 µM; in experiment [4], 9.3 ± 1.1 µM; in experiment [5], 283 µM. Further, the “Selectivity index (SI)” value in experiment [3] is on record as 168.7.
`Cc1c(-n2cc(C(=O)c3ccc4ccccc4c3O)cc(C#N)c2=O)c(=O)n(-c2ccccc2)n1C` [Compound 3f, 1-(1,5-Dimethyl-3-oxo-2-phenyl-2,3-dihydro-1H-pyrazol-4-yl)-5-(1-hydroxy-2-naphthoyl)-2-oxo-nicotinonitrile]: the MIC in experiment [1] is below 2 µg/mL. The IC50 in experiment [2] is 30.5 ± 3.1 µM; in experiment [3] it was 16.4 µM; in experiment [4] it was 10.5 ± 1.1 µM; in experiment [5] it was 728 µM. Further, the “Selectivity index (SI)” value in experiment [3] came to 44.5.
For the compound `Cc1cnc(-n2cc(C(=O)c3ccc4ccccc4c3O)cc(C#N)c2=O)s1` [Compound 3g, 5-(1-Hydroxy-2-naphthoyl)-1-(5-methylthiazol-2-yl)-2-oxo-nicotinonitrile], the MIC in experiment [1] was 3.9 µg/mL (≈ 10.1 µM). The IC50 was 28.5 ± 2.9 µM in experiment [2], 48 µM in experiment [3], 12.1 ± 1.2 µM in experiment [4] and 2580 µM in experiment [5]. For the same compound, the “Selectivity index (SI)” value in experiment [3] is given as 53.8.
In experiment [1], `N#Cc1cc(C(=O)c2ccc3ccccc3c2O)cn(-c2nc3ccccc3s2)c1=O` [Compound 3h, 1-(Benzo[d]thiazol-2-yl)-5-(1–Hydroxy-2-naphthoyl)-2-oxo-nicotinonitrile] displayed a minimum inhibitory concentration (MIC) below 2 µg/mL. The IC50 was 28.1 ± 3.1 µM in experiment [2], 0.496 µM in experiment [3], 10.3 ± 1.2 µM in experiment [4] and 684 µM in experiment [5]. In addition, the “Selectivity index (SI)” value in experiment [3] amounted to 1380.
For the compound `CC(=Nn1cc(C(=O)c2ccc3ccccc3c2O)cc(C#N)c1=O)c1cc2ccccc2oc1=O` [Compound 3i, 5-(1-hydroxy-2-naphthoyl)-2-oxo-1-((1-(2-oxo-2H-chromen-3-yl)ethylidene)amino)nicotinonitrile], in experiment [1], the MIC was below 1 µg/mL. Also, the IC50 in experiment [2] was 30.5 ± 2.9 µM; in experiment [3], 13.5 µM; in experiment [4], 9.7 ± 0.8 µM; in experiment [5], 1500 µM. Moreover, the “Selectivity index (SI)” value in experiment [3] was 111.3.
Consider `N#CCC(=O)NN=Cc1coc2c(ccc3ccccc32)c1=O` [Compound 5, 2-cyano-N′-((4-oxo-4H-benzo[h]chromen-3-yl)methylene)acetohydrazide], for which the MIC in experiment [1] turned out to be 3.9 µg/mL (≈ 12.8 µM). The IC50 is 41.6 ± 3.5 µM in experiment [2], 24.6 µM in experiment [3], 10.7 ± 1.2 µM in experiment [4] and 2070 µM in experiment [5]. Further, the “Selectivity index (SI)” value in experiment [3] is reported as 84.3.
Take `O=C(c1cnc2[nH]nc(O)c2c1)c1ccc2ccccc2c1O` [Compound 6, 5-(1-hydroxy-2-naphthoyl)-3-hydroxy-1H-pyrazolo [3,4-b]pyridine]: the MIC in experiment [1] is below 2 µg/mL. Also, the IC50 was 34.9 ± 2.8 µM in experiment [2], 30.5 µM in experiment [3], 9.1 ± 0.5 µM in experiment [4] and 1070 µM in experiment [5]. In addition, in experiment [3], the “Selectivity index (SI)” value worked out at 35.0.
Regarding `O=C(C1=CNC(=S)NN=C1)c1ccc2ccccc2c1O` [Compound 7, 6-(1-Hydroxy-2-naphthoyl)-3-thioxo-3,4-dihydro-2H-1,2,4-triazepine], the MIC in experiment [1] was below 2 µg/mL. Further, the IC50 in experiment [2] is 28.8 ± 2.5 µM; in experiment [3], 1.24 µM; in experiment [4], 10.5 ± 0.9 µM; in experiment [5] it was 732 µM. Moreover, the “Selectivity index (SI)” value in experiment [3] was found to be 588.6.
For the compound `O=C(C1=CSc2ccccc2N=C1)c1ccc2ccccc2c1O` [Compound 8, 3-(1-Hydroxy-2-naphthoyl)benzo[b][1,4]thiazepine], the MIC in experiment [1] was found to be 7.81 µg/mL (≈ 23.6 µM). Besides, the IC50 in experiment [2] is 36.5 ± 3.4 µM; in experiment [3], 0.754 µM; in experiment [4] it was 9.7 ± 1.1 µM; in experiment [5], 858 µM. Besides, the “Selectivity index (SI)” value in experiment [3] is given as 1138.
`CCOC1Oc2c(ccc3ccccc23)-c2n[nH]cc21` (centres unmarked) [Compound 10, 11-ethoxy-2,11-dihydrobenzo[7,8]chromeno[4,3-c]pyrazole] gave an MIC in experiment [1] of 7.81 µg/mL (≈ 29.3 µM). Besides, the IC50 is 34.5 ± 2.6 µM in experiment [2], 1.01 µM in experiment [3], 9.3 ± 0.5 µM in experiment [4] and 1000 µM in experiment [5]. Further, the “Selectivity index (SI)” value in experiment [3] is 989.3.
Consider `Cc1c(N=Cc2coc3c(ccc4ccccc43)c2=O)c(=O)n(-c2ccccc2)n1C` [Compound 12a, 1,5-Dimethyl-4-(((4-oxo-4H-benzo[h]chromen-3-yl)methylene)amino)-2-phenyl-1,2-dihydro-3H-pyrazol-3-one], for which the MIC in experiment [1] is 62.5 µg/mL (≈ 153 µM). Besides, the IC50 in experiment [2] is 35.5 ± 3.6 µM; in experiment [3], 24.7 µM; in experiment [4], 10.2 ± 1.2 µM; in experiment [5], 1220 µM. Also, the “Selectivity index (SI)” value in experiment [3] was 49.5.
Turning to `O=c1c(C=Nc2nc3ccccc3s2)coc2c1ccc1ccccc12` [Compound 12b, 3-((Benzo[d]thiazol-2-ylimino)methyl)-4H-benzo[h]chromen-4-one], in experiment [1], the MIC came to 15.6 µg/mL (≈ 43.9 µM). In addition, the IC50 in experiment [2] is 40.1 ± 3.9 µM; in experiment [3] it was 1.37 µM; in experiment [4] it was 8.9 ± 0.7 µM; in experiment [5], 1340 µM. Moreover, the “Selectivity index (SI)” value in experiment [3] is listed as 971.8.
As to `COc1cccc2c1C(=O)c1c(O)c3c(c(O)c1C2=O)C[C@@](O)(C(=O)CO)C[C@@H]3O[C@H]1C[C@H](N)[C@H](O)[C@H](C)O1` [DOXO, Doxorubicin, reference compound], the results for the IC50 in experiment [2] and in experiment [4] were 28.5 ± 1.9 µM and 10.3 ± 0.8 µM, respectively.
On to `NNC(=O)c1ccncc1` [IN, Isoniazid, reference compound], for which inhibition of growth in experiment [1] (MIC) required 0.24 µg/mL (≈ 1.75 µM).

The values are drawn from publication PMC9058152 (RSC Advances, 2020).
